“Also recorded” adds a separate entry of the source.
Columns and labels:
KV2.1 = assay: whole-cell patch-clamp, off-target channel, 10 μM compound; type: cell-based, Mus musculus; settings: for sensitivity of channel to compound: vs 0.1% DMSO
How it was run: (§1)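 KV channels in transiently transfected HEK293T cells, whole-cell. Pipette (mM): 140 KCl, 2.5 MgCl2, 11 EGTA, 10 HEPES, pH 7.4. Bath (mM): 145 NaCl, 2.8 KCl, 2 CaCl2, 1 MgCl2, 10 glucose, 10 HEPES, pH 7.4. 0.1% DMSO bath applied, then 10 μM test compound. DMSO vs compound inhibition ratio compared by unpaired t-test, n = 5.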

KV3.3 = target: T1, KV3.3 (Mus musculus, UniProt Q63959); assay: as above; type: cell-based; settings: vs 0.1% DMSO
T1 sequence (Q63959 1-769): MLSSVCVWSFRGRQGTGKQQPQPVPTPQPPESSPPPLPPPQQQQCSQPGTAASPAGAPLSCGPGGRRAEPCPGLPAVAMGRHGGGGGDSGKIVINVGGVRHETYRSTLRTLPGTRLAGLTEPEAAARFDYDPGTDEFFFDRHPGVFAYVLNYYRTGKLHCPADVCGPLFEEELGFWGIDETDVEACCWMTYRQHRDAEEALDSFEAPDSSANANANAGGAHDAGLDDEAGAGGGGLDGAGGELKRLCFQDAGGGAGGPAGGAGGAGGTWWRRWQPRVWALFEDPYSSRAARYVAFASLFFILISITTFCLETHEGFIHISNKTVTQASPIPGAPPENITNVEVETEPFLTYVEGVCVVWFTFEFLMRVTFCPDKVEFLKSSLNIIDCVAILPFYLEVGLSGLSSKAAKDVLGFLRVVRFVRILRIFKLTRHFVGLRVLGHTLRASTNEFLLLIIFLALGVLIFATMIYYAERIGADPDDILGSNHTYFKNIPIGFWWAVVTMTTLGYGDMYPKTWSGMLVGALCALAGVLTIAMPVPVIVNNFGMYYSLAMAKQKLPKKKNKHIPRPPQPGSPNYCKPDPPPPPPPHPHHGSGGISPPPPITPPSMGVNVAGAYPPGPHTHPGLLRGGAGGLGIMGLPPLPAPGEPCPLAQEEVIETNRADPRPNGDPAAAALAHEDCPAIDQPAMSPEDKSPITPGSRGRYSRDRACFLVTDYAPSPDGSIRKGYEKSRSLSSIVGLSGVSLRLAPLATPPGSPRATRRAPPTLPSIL
How it was run: as §1

[1] = target: T2, mouse Otop1 (mOtop1) channels (Mus musculus, UniProt Q80VM9); assay: whole-cell patch-clamp, "on-current" analysis of acid/alkali-evoked currents; type: cell-based
T2 sequence (Q80VM9 1-600): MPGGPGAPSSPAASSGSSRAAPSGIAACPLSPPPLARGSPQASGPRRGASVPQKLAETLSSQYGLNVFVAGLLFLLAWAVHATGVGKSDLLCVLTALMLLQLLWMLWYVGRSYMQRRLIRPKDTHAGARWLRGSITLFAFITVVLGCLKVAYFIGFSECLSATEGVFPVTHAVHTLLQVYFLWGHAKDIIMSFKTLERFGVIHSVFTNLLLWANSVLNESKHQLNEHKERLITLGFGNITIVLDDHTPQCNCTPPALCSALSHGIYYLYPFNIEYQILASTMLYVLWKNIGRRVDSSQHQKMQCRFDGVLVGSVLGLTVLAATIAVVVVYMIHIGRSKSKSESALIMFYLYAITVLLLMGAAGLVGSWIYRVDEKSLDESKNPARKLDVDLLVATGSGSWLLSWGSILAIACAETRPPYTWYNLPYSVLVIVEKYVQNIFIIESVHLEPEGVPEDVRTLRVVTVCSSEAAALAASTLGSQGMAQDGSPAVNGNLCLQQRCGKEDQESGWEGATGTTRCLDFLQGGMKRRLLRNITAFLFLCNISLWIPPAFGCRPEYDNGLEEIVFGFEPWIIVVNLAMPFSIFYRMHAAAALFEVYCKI

KV4.2 = target: T3, KV4.2 (Rattus norvegicus, UniProt Q63881); assay: whole-cell patch-clamp, off-target channel, 10 μM compound; type: cell-based; settings: for sensitivity of channel to compound: vs 0.1% DMSO
T3 sequence (Q63881 1-630): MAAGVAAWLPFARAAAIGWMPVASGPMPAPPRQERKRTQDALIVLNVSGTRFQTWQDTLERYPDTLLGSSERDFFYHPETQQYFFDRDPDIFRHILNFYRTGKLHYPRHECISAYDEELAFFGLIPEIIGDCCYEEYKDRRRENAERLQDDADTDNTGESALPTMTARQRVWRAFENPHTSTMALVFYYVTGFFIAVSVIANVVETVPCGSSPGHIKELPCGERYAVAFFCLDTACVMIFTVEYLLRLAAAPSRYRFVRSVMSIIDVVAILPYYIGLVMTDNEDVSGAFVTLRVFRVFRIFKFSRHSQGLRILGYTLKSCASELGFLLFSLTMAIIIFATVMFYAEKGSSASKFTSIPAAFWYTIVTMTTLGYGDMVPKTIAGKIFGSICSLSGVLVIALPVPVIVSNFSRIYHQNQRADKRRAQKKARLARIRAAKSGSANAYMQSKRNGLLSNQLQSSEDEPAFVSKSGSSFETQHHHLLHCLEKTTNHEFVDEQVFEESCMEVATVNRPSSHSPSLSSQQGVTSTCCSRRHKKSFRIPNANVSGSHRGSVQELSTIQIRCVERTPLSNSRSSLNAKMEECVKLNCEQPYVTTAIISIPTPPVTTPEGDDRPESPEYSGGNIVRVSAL
How it was run: as §1

KV3.4 = target: T4, KV3.4 (Homo sapiens, UniProt Q03721); assay: as above; type: cell-based; settings: vs 0.1% DMSO
T4 sequence (Q03721 1-635): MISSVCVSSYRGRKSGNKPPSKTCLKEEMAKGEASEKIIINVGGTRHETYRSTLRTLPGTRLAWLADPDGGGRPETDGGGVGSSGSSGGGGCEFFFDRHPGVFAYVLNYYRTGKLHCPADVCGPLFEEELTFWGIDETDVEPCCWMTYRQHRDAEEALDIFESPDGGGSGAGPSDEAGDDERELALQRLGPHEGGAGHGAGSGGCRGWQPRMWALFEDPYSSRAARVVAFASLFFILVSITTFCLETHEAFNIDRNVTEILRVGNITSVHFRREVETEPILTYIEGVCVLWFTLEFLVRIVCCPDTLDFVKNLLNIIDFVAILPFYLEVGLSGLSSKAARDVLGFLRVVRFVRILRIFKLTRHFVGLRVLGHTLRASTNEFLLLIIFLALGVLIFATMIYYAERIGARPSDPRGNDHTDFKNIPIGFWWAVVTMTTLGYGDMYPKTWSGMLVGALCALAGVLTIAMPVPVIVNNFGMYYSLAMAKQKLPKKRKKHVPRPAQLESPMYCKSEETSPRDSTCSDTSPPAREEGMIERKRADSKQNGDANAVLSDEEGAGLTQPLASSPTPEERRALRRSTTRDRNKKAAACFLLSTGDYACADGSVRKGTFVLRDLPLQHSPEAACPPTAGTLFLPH
How it was run: as §1

[2] = EC50s, enhancing acid-evoked Otop1 currents, summary statement
[3] = apparent EC50, potentiation of mOtop1 currents, pH 5.5, on-current analysis, n = 5

sensitivity of channel to compound (KV3.3) | direct activation of the Otop1 channel [1] | effect on pH 3.5-activated mOtop1 currents ([1]; 10 μM) | EC50 [1, 2] [µM] | EC50 [1, 3] [µM] | sensitivity of channel to compound (KV4.2) | sensitivity of channel to compound (KV3.4) | inhibition ratio (KV4.2) [%] | effect on mOtop1 activity at alkaline or neutral pH ([1]; 10 μM, alkaline and neutral pH) | effect on pH 4.5-6.0 acid-activated mOtop1 currents ([1]; 10 μM, compared to the pH 3.5 group, Fig 1E) | EC50 ([1]; EC50, potentiation of mOtop1 currents, pH 6.0, on-current analysis, n = 5) [µM] | SMILES | sensitivity of channel to compound (KV2.1) | effect on pH 5.5-activated mOtop1 currents ([1]; 10 μM, pH 5.5) | inhibition ratio (KV2.1) [%]
completely resistant | without directly activating | did not potentiate | ~10 | 12.2 ± 3.4 | completely resistant | completely resistant | – | – | – | – | Cc1cc(NC(=O)c2ccc(Br)o2)ccc1NC(=O)c1ccco1 [B2FAMP, 5-Bromo-N-[4-(2-furoylamino)-3-methylphenyl]-2-furamide] | completely resistant | robust potentiation effects; also recorded: markedly potentiated; also recorded: potent potentiation effects | –
completely resistant | without directly activating | did not potentiate | ~10 | 16.8 ± 6.5 | – | completely resistant | 14.3 | – | – | – | CC(C)c1noc2ncc(C(=O)c3ccccc3O)cc12 [HIMOP, (2-hydroxyphenyl)-(3-propan-2-yl-5-isoxazolo[5,4-b]pyridinyl)methanone] | completely resistant | robust potentiation effects; also recorded: markedly potentiated; also recorded: potent potentiation effects | –
completely resistant | without directly activating | no detectable effect | ~10 | 10.3 ± 2.6 | completely resistant | completely resistant | – | did not affect | potently potentiated | 8.9 ± 4.7 | Cc1ccc(C(=O)Nc2ccc3ccccc3c2)o1 [MFaN, 5-methyl-N-2-naphthyl-2-furamide] | – | robust potentiation effects; also recorded: potent potentiation effects | 20.0
